Reference: ChEMBL document CHEMBL1154770, “Betulinic acid derivatives as human immunodeficiency virus type 2 (HIV-2) inhibitors” (J Med Chem, 2009)
Activity calls are given as the source filed them. The rule behind the calls is not given here.

Assays:
[1] = tested on: Human immunodeficiency virus 1; test: Antiviral activity against HIV1 NL4-3 infected in human TZM-b1 cells assessed as reduction in luciferase activity after 2 days by luciferase reporter gene assay; format: functional, cell-based; settings: Human immunodeficiency virus 1, NL4-3, TZM-b1, 48 h
How it was run: (§1)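 Single-round infection of TZM-bl cells with 200 TCID50 of virus in the presence of graded compound concentrations. After 2 days, the medium was removed and Bright Glo reagent was added to read luciferase luminescence (RLU). IC50 is the concentration giving 50% reduction of luciferase activity relative to virus control wells.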

[2] = Cytotoxicity against human TZM-b1 cells after 2 days; format: cell-based; settings: read-out: TC50
[3] = Selectivity index, ratio of TC50 for human TZM-b1 cells to IC50 for HIV2 KR X3 infected in human TZM-b1 cells; format: toxicity, cell-based; settings: TZM-b1 cells infected with HIV2 KR X3, read-out: Selectivity Index
How it was run: (§2)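 TC50 from 2-day CytoTox-Glo viability assay of compound-treated TZM-bl cells, divided by IC50 from single-round TZM-bl infection (200 TCID50 HIV-1 NL4-3 or HIV-2 KR.X3, 2-day luciferase read, 50% RLU reduction versus virus control).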

[4] = Antiviral activity against HIV2 KR X3 infected in human TZM-b1 cells assessed as reduction in luciferase activity after 2 days by luciferase reporter gene assay; format: functional, cell-based, Human immunodeficiency virus type 2 (isolate KR); settings: Human immunodeficiency virus 2, X3, TZM-b1, 48 h; how it was run: as §1
[5] = Selectivity index, ratio of TC50 for human TZM-b1 cells to IC50 for HIV1 NL4-3 infected in human TZM-b1 cells; format: toxicity, cell-based; settings: TZM-b1 cells infected with HIV1 NL4-3, read-out: Selectivity Index; how it was run: as §2
TZM-b1 [6] = test: Antiviral activity against HIV2 KR X3 infected in human TZM-b1 cells after 2 days by luciferase reporter gene assay; format: functional, cell-based; settings: Human immunodeficiency virus type 2 (isolate KR); how it was run: as §1
TZM-b1 [7] = test: Antiviral activity against HIV2 KR X3 harboring V3 loop of HIV1 YU-2 infected in human TZM-b1 cells after 2 days by luciferase reporter gene assay; format: functional, cell-based; settings: Human immunodeficiency virus type 2 (isolate KR); how it was run: as §1
TZM-b1 [8] = test: Inhibition of HIV1 YU-2 gp120 V3 loop assessed as inhibition of HIV2 KR X3 replication in human TZM-b1 cells; format: cell-based; settings: Human immunodeficiency virus type 1 (isolate YU2)
How it was run: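 Single-round infection of TZM-bl cells with 200 TCID50 of HIV-2 KR.X3 chimera carrying the HIV-1 YU2 V3 loop (KR.X3-YU2/V3), in presence of graded compound concentrations. After 2 days medium removed, Bright Glo added, luciferase luminescence read; IC50 = concentration halving RLU versus virus-control wells.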

[9] = tested on: HIV-1 NL4-3 (human immunodeficiency virus 1); test: Antiviral activity against HIV1 NL4-3 infected in human TZM-b1 cells after 2 days by luciferase reporter gene assay; settings: Human immunodeficiency virus 1, NL4-3, TZM-b1, 48 h
[10] = Ratio of IC50 for HIV2 KR X3 infected in human TZM-b1 cells to IC50 for HIV1 NL4-3 infected in human TZM-b1 cells; format: functional
How it was run: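 IC50s from single-round TZM-bl infection with 200 TCID50 HIV-1 NL4-3 or HIV-2 KR.X3, graded compound concentrations, 2-day luciferase (Bright Glo) read-out; IC50 = 50% RLU reduction versus virus control; ratio of HIV-2 to HIV-1 IC50.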

SMILES	IC50 [1]	CC50 at 48 h [2]	selectivity ratio [3]	IC50 [4]	further results
C=C(C)[C@@H]1CC[C@]2(C(=O)NCCCCCCNC(=O)CC(=O)O)CC[C@]3(C)[C@H](CC[C@@H]4[C@@]5(C)CC[C@H](O)C(C)(C)[C@@H]5CC[C@]43C)[C@@H]12	440 nM	34600 nM	< 2	–	–
C=C(C)[C@@H]1CC[C@]2(C(=O)NCCCCCC(=O)O)CC[C@]3(C)[C@H](CC[C@@H]4[C@@]5(C)CC[C@H](O)C(C)(C)[C@@H]5CC[C@]43C)[C@@H]12	2000 nM	> 70000 nM	–	150 nM	–
C=C(C)[C@@H]1CC[C@]2(C(=O)NCCCCCC(=O)N[C@@H](Cc3ccc(O)cc3)C(=O)O)CC[C@]3(C)[C@H](CC[C@@H]4[C@@]5(C)CC[C@H](O)C(C)(C)[C@@H]5CC[C@]43C)[C@@H]12	–	54600 nM	–	230 nM	selectivity ratio [5]: < 2
C=C(C)[C@@H]1CC[C@]2(C(=O)NCCCCCC(=O)NCC(=O)O)CC[C@]3(C)[C@H](CC[C@@H]4[C@@]5(C)CC[C@H](O)C(C)(C)[C@@H]5CC[C@]43C)[C@@H]12	34700 nM	> 64000 nM	–	350 nM	Activity (TZM-b1 [6]): Dose-dependent effect; Activity (TZM-b1 [7]): Dose-dependent effect; Activity (TZM-b1 [8]): Active; IC50 [9]: 350 nM
C=C(C)[C@@H]1CC[C@]2(C(=O)NCCCCCNC(C)=O)CC[C@]3(C)[C@H](CC[C@@H]4[C@@]5(C)CC[C@H](O)C(C)(C)[C@@H]5CC[C@]43C)[C@@H]12	–	13900 nM	< 2	–	selectivity ratio [5]: < 2
C=C(C)[C@@H]1CC[C@]2(C(=O)NCCCC(=O)NCC(=O)O)CC[C@]3(C)[C@H](CC[C@@H]4[C@@]5(C)CC[C@H](O)C(C)(C)[C@@H]5CC[C@]43C)[C@@H]12	–	> 67000 nM	–	3700 nM	selectivity ratio [5]: < 2
C=C(C)[C@@H]1CC[C@]2(C(=O)NCCCCCC(=O)NCC(=O)NCC(=O)O)CC[C@]3(C)[C@H](CC[C@@H]4[C@@]5(C)CC[C@H](O)C(C)(C)[C@@H]5CC[C@]43C)[C@@H]12	> 58000 nM	> 58000 nM	–	1700 nM	–
C=C(C)[C@@H]1CC[C@]2(C(=O)NCCCCCCCC(=O)NC(CC(C)C)[C@H](O)CC(=O)O)CC[C@]3(C)[C@H](CC[C@@H]4[C@@]5(C)CC[C@H](O)C(C)(C)[C@@H]5CC[C@]43C)[C@@H]12 (single isomer, unassigned)	42 nM	33200 nM	–	2900 nM	Ratio IC50 [10]: 70
C=C(C)[C@@H]1CC[C@]2(C(=O)NCCCCC(=O)NCC(=O)O)CC[C@]3(C)[C@H](CC[C@@H]4[C@@]5(C)CC[C@H](O)C(C)(C)[C@@H]5CC[C@]43C)[C@@H]12	–	> 65000 nM	–	2600 nM	selectivity ratio [5]: < 2
C=C(C)[C@@H]1CC[C@]2(C(=O)NCCCCC(=O)O)CC[C@]3(C)[C@H](CC[C@@H]4[C@@]5(C)CC[C@H](O)C(C)(C)[C@@H]5CC[C@]43C)[C@@H]12	32800 nM	> 72000 nM	–	170 nM	–
Cc1cn([C@H]2C[C@H](N=[N+]=[N-])[C@@H](CO)O2)c(=O)[nH]c1=O [ZIDOVUDINE]	–	–	–	69 nM	–
C=C(C)[C@@H]1CC[C@]2(C(=O)NCCCCCCCC(=O)O)CC[C@]3(C)[C@H](CC[C@@H]4[C@@]5(C)CC[C@H](O)C(C)(C)[C@@H]5CC[C@]43C)[C@@H]12	840 nM	34200 nM	< 2	–	–
C=C(C)[C@@H]1CC[C@]2(C(=O)O)CC[C@]3(C)[C@H](CC[C@@H]4[C@@]5(C)CC[C@H](O)C(C)(C)[C@@H]5CC[C@]43C)[C@@H]12 [BETULINIC ACID]	–	> 80000 nM	< 2	–	selectivity ratio [5]: < 2
C=C(C)[C@@H]1CC[C@]2(C(=O)NCCCCCCC(=O)NCC(=O)O)CC[C@]3(C)[C@H](CC[C@@H]4[C@@]5(C)CC[C@H](O)C(C)(C)[C@@H]5CC[C@]43C)[C@@H]12	4100 nM	> 63000 nM	–	420 nM	–
C=C(C)[C@@H]1CC[C@]2(C(=O)NCCCC(=O)O)CC[C@]3(C)[C@H](CC[C@@H]4[C@@]5(C)CC[C@H](O)C(C)(C)[C@@H]5CC[C@]43C)[C@@H]12	–	31200 nM	–	2800 nM	selectivity ratio [5]: < 2
C=C(C)[C@@H]1CC[C@]2(C(=O)NCCCCCCCCNC(C)=O)CC[C@]3(C)[C@H](CC[C@@H]4[C@@]5(C)CC[C@H](O)C(C)(C)[C@@H]5CC[C@]43C)[C@@H]12	140 nM	> 64000 nM	< 2	–	–
C=C(C)[C@@H]1CC[C@]2(C(=O)NCCCCCCNC(C)=O)CC[C@]3(C)[C@H](CC[C@@H]4[C@@]5(C)CC[C@H](O)C(C)(C)[C@@H]5CC[C@]43C)[C@@H]12	27 nM	48100 nM	< 2	–	IC50 [9]: 27 nM
C=C(C)[C@@H]1CC[C@]2(C(=O)NCCCCCCCC(=O)NCC(=O)O)CC[C@]3(C)[C@H](CC[C@@H]4[C@@]5(C)CC[C@H](O)C(C)(C)[C@@H]5CC[C@]43C)[C@@H]12	120 nM	15800 nM	–	640 nM	–
C=C(C)[C@@H]1CC[C@]2(C(=O)NCCCCCC(=O)N[C@@H](C)C(=O)O)CC[C@]3(C)[C@H](CC[C@@H]4[C@@]5(C)CC[C@H](O)C(C)(C)[C@@H]5CC[C@]43C)[C@@H]12	48900 nM	> 63000 nM	–	370 nM	–
C=C(C)[C@@H]1CC[C@]2(C(=O)NCCCCCCC(=O)O)CC[C@]3(C)[C@H](CC[C@@H]4[C@@]5(C)CC[C@H](O)C(C)(C)[C@@H]5CC[C@]43C)[C@@H]12	11100 nM	36200 nM	–	4500 nM	–
C=C(C)[C@@H]1CC[C@]2(C(=O)O)CC[C@]3(C)[C@H](CC[C@@H]4[C@@]5(C)CC[C@H](OC(=O)CC(C)(C)C(=O)O)C(C)(C)[C@@H]5CC[C@]43C)[C@@H]12 [BEVIRIMAT]	130 nM	> 30000 nM	< 2	–	–
C=C(C)[C@@H]1CC[C@]2(C(=O)NCCCCCC(=O)N3CCC[C@H]3C(=O)O)CC[C@]3(C)[C@H](CC[C@@H]4[C@@]5(C)CC[C@H](O)C(C)(C)[C@@H]5CC[C@]43C)[C@@H]12	51400 nM	> 60000 nM	–	630 nM	–
C=C(C)[C@@H]1CC[C@]2(C(=O)NCCCCCCCNC(C)=O)CC[C@]3(C)[C@H](CC[C@@H]4[C@@]5(C)CC[C@H](O)C(C)(C)[C@@H]5CC[C@]43C)[C@@H]12	38 nM	> 66000 nM	< 2	–	IC50 [9]: 38 nM
